A short description of assay [1]: Inhibitory activity against recombinant Glutamate Racemase from Streptococcus pneumoniae expressed in Escherichia coli. A digest of the protocol: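 Enzyme purified by Ni(II) IMAC, imidazole gradient, from E. coli paste overexpressing the S. pneumoniae racemase; dialysed into Tris-HCl pH 7.8 with β-mercaptoethanol. Enzyme (6 µg mL-1) with 10 mM L-glutamate, inhibitor added before enzyme, 15 min at room temperature. Quenched with Marfey's reagent; derivatised 60 min at 40 °C. D/L-Glu separated by C18 HPLC, A340. Conversion from D/(D+L) peak areas over decreasing inhibitor concentrations gives IC50.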

The subject of assay [2] is Streptococcus pneumoniae. Briefly: In vitro whole cell growth inhibition against PN-R6 strain of Streptococcus pneumoniae. The format is functional. The method in brief: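 NCCLS microtiter broth dilution. Compounds in DMSO, 2-fold serial dilutions from 250 to 0.25 µg/mL in Mueller–Hinton II broth plus 5% lysed horse blood. Inoculum 5 × 10^5 CFU/mL; final DMSO 2.5%. Incubated overnight at 35 °C. MIC is the lowest concentration visibly inhibiting growth.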

In assay [3] the test system is Moraxella catarrhalis. Briefly: Antibacterial activity against Moraxella catarrhalis BC-1 strain. The format is functional.
For assay [4], the system named is Streptococcus pneumoniae. The assay is described as follows: Antibacterial activity against Streptococcus pneumoniae Park1 strain. The format is functional.
Assay [5] concerns Streptococcus pneumoniae. Briefly: Antibacterial activity against Streptococcus pneumoniae R6 strain. The format is functional.
The test system of assay [6] is Staphylococcus aureus. Briefly: Antibacterial activity against Staphylococcus aureus 027 strain. The format is functional.

The structures appear in SMILES notation. Converted amounts (≈) assume the structure as drawn. Bounds are passed on as bounds.

The IC50 is the concentration at which inhibition is half-maximal. In general, MIC refers to the lowest concentration found to suppress growth. The low end stands for inhibition by little substance, the high end for a need for much substance.

With `N[C@H](C[C@H](C/C=C/C=C/c1ccccc1)C(=O)O)C(=O)O`, the IC50 in assay [1] was determined as 9.1 µg/mL. In addition, in assay [2], the MIC was found to be 3.9 µg/mL (≈ 13.5 µM).

Turning to `N[C@H](C[C@H](Cc1ccc(NC(=O)Nc2ccccc2)cc1)C(=O)O)C(=O)O`, the IC50 in assay [1] turned out to be 0.49 µg/mL. Besides, 15.6 µg/mL (≈ 42 µM) was the least that counted as inhibitory in assay [2] (MIC).

For the molecule `N[C@H](C[C@H](Cc1cccc(Br)c1)C(=O)O)C(=O)O`, the IC50 in assay [1] was 0.13 µg/mL. The MIC in assay [2] stood at 0.5 µg/mL (≈ 1.58 µM).

On to `N[C@H](C[C@H](Cc1cccc(-c2cc3ccccc3s2)c1)C(=O)O)C(=O)O`, for which the IC50 in assay [1] is 0.3 µg/mL. In assay [2], the MIC turned out to be 0.5 µg/mL (≈ 1.35 µM).

On to `C#CC[C@@H](C[C@@H](N)C(=O)O)C(=O)O`, for which the IC50 in assay [1] is 5.5 µg/mL. Besides, the MIC in assay [2] amounted to 31.3 µg/mL (≈ 169 µM).

Turning to `COc1cccc(C[C@@H](C[C@@H](N)C(=O)O)C(=O)O)c1`, in assay [1], the IC50 is 0.2 µg/mL. The molecule also had an MIC in assay [2] of 0.5 µg/mL (≈ 1.87 µM).

As for `N[C@H](C[C@H](Cc1cc2ccccc2o1)C(=O)O)C(=O)O`, the IC50 in assay [1] was 0.1 µg/mL. In assay [2], this molecule displayed an MIC of 0.24 µg/mL (≈ 0.866 µM).

Take `N[C@H](C[C@H](Oc1ccc(-c2ccccc2)cc1)C(=O)O)C(=O)O`: the IC50 in assay [1] stood at 8.2 µg/mL. Inhibition of growth in assay [2] (MIC) required 31.3 µg/mL (≈ 99.3 µM).

Turning to `N[C@H](C[C@H](Cc1csc2ccccc12)C(=O)O)C(=O)O`, in assay [1], the IC50 was 1.7 µg/mL. In addition, the MIC in assay [2] came out at 7.8 µg/mL (≈ 26.6 µM).

Consider `COc1cc(C[C@@H](C[C@@H](N)C(=O)O)C(=O)O)cc(OC)c1OC`, for which, in assay [1], the IC50 stood at 81 µg/mL. In addition, the MIC in assay [2] is over 250 µg/mL.

Consider `N[C@H](C[C@H](Cc1ccc2ccccc2c1)C(=O)O)C(=O)O`, for which, in assay [1], the IC50 came to 0.1 µg/mL. Moreover, the MIC is 62.5 µg/mL (≈ 218 µM) in assay [3]; 3.9 µg/mL (≈ 13.6 µM) in assay [4]; 0.25 µg/mL (≈ 0.87 µM) in assay [5]; 0.25 µg/mL (≈ 0.87 µM) in assay [2]; over 250 µg/mL in assay [6].

Regarding `N[C@H](C[C@H](Cc1cccc(-c2ccco2)c1)C(=O)O)C(=O)O`, the IC50 in assay [1] turned out to be 0.5 µg/mL. The molecule further gave an MIC in assay [2] of 0.24 µg/mL (≈ 0.791 µM).

In the case of `N[C@H](C[C@H](Cc1cccc(Cl)c1)C(=O)O)C(=O)O`, the IC50 in assay [1] is 3.4 µg/mL. In assay [2], this molecule registered an MIC of 1 µg/mL (≈ 3.68 µM).

Consider `N[C@H](C[C@H](Cc1ccccc1Br)C(=O)O)C(=O)O`, for which the IC50 in assay [1] turned out to be 6.3 µg/mL. The same molecule yielded an MIC in assay [2] of 31.3 µg/mL (≈ 99 µM).

Consider `N[C@H](C[C@H](Cc1ccc(-c2cc3ccccc3s2)cc1)C(=O)O)C(=O)O`, for which the IC50 in assay [1] stood at 0.65 µg/mL. This molecule also returned an MIC in assay [2] of 3.9 µg/mL (≈ 10.6 µM).

Regarding `N[C@H](C[C@H](CC#Cc1ccccc1)C(=O)O)C(=O)O`, the IC50 in assay [1] was 0.37 µg/mL. In addition, 2 µg/mL (≈ 7.65 µM) was the least that counted as inhibitory in assay [2] (MIC).

For `COc1ccc(C[C@@H](C[C@@H](N)C(=O)O)C(=O)O)cc1`, the IC50 in assay [1] was 0.1 µg/mL. In assay [2], this molecule yielded an MIC of 0.5 µg/mL (≈ 1.87 µM).

`N[C@H](C[C@H](Cc1ccc(Cl)cc1)C(=O)O)C(=O)O`: the IC50 in assay [1] came out at 0.3 µg/mL. This molecule also showed an MIC in assay [2] of 0.5 µg/mL (≈ 1.84 µM).

For `N[C@H](C[C@H](Cc1ccccc1Cl)C(=O)O)C(=O)O`, in assay [1], the IC50 is 7.1 µg/mL. In addition, the MIC in assay [2] was 3.9 µg/mL (≈ 14.4 µM).

Regarding `N[C@H](C[C@H](Cc1sc2ccccc2c1Cl)C(=O)O)C(=O)O`, in assay [1], the IC50 is 0.01 µg/mL. Also, the MIC in assay [2] turned out to be 0.5 µg/mL (≈ 1.53 µM).

For the molecule `N[C@H](C[C@H](Cc1ccc(NS(=O)(=O)c2ccccc2)cc1)C(=O)O)C(=O)O`, the IC50 in assay [1] amounted to 10.2 µg/mL. The MIC in assay [2] is over 250 µg/mL.

For `N[C@H](C[C@H](Cc1nc2ccccc2s1)C(=O)O)C(=O)O`, the IC50 in assay [1] came out at 0.38 µg/mL. The molecule also gave an MIC in assay [2] of 0.24 µg/mL (≈ 0.815 µM).

`N[C@H](C[C@H](Oc1ccc(Oc2ccccc2)cc1)C(=O)O)C(=O)O`: in assay [1], the half-maximal inhibitory concentration (IC50) came to 46.3 µg/mL. Moreover, the MIC in assay [2] worked out at 125 µg/mL (≈ 377 µM).

For `N[C@H](C[C@H](Cc1cc(Cl)cc(Cl)c1)C(=O)O)C(=O)O`, the IC50 in assay [1] came out at 3 µg/mL. This molecule also displayed an MIC in assay [2] of 3.9 µg/mL (≈ 12.7 µM).

`N[C@H](C[C@H](CNC(=O)c1ccccc1)C(=O)O)C(=O)O`: in assay [1], the IC50 was found to be 9.4 µg/mL. Moreover, the MIC in assay [2] was determined as 62.5 µg/mL (≈ 223 µM).

As to `N[C@H](C[C@H](Cc1cc2ccccc2[nH]1)C(=O)O)C(=O)O`, the IC50 in assay [1] is 9.8 µg/mL. In assay [2], inhibition of growth (MIC) required 62.5 µg/mL (≈ 226 µM).

For the molecule `N[C@H](C[C@H](Cc1ccccc1-c1ccccc1)C(=O)O)C(=O)O`, the IC50 in assay [1] was over 100 µg/mL. In assay [2], this molecule returned an MIC of over 250 µg/mL.

For `N[C@H](C[C@H](C/C=C/c1ccccc1)C(=O)O)C(=O)O`, the IC50 in assay [1] was found to be 0.1 µg/mL. In assay [2], this molecule returned an MIC of 0.4 µg/mL (≈ 1.52 µM).

For `N[C@H](C[C@H](Cc1ccc(-c2ccsc2)cc1)C(=O)O)C(=O)O`, the IC50 in assay [1] came out at 0.32 µg/mL. In assay [2], this molecule gave an MIC of 0.24 µg/mL (≈ 0.751 µM).

On to `CC(C)(C)c1ccc(C[C@@H](C[C@@H](N)C(=O)O)C(=O)O)cc1`, for which the IC50 in assay [1] was 0.6 µg/mL. The molecule further registered an MIC in assay [2] of 1 µg/mL (≈ 3.41 µM).

In the case of `N[C@H](C[C@H](Cc1ccc(-c2ccccc2)cc1)C(=O)O)C(=O)O`, in assay [1], the IC50 was found to be 0.078 µg/mL. In assay [2], this molecule registered an MIC of 1 µg/mL (≈ 3.19 µM).

For the molecule `N[C@H](C[C@H](Cc1ccc([N+](=O)[O-])cc1)C(=O)O)C(=O)O`, in assay [1], the IC50 was found to be 5.2 µg/mL. Further, it took 2 µg/mL (≈ 7.09 µM) to inhibit growth in assay [2] (MIC).

For `N[C@H](C[C@H](Cc1cccc2ccccc12)C(=O)O)C(=O)O`, the IC50 in assay [1] was 5.6 µg/mL. Besides, the MIC in assay [2] turned out to be 3.9 µg/mL (≈ 13.6 µM).

In the case of `N[C@H](C[C@H](CCCC1CCCCC1)C(=O)O)C(=O)O`, the IC50 in assay [1] is 0.6 µg/mL. This molecule also showed an MIC in assay [2] of 2 µg/mL (≈ 7.37 µM).

`N[C@H](C[C@H](Cc1cccc(-c2ccccc2)c1)C(=O)O)C(=O)O`: the IC50 in assay [1] amounted to 0.7 µg/mL. In assay [2], this molecule yielded an MIC of 0.5 µg/mL (≈ 1.6 µM).

With `N[C@H](C[C@H](Cc1cc2ccccc2s1)C(=O)O)C(=O)O`, the IC50 in assay [1] came out at 0.036 µg/mL. Further, the MIC in assay [3] is over 250 µg/mL; in assay [4], 0.24 µg/mL (≈ 0.818 µM); in assay [5], 0.24 µg/mL (≈ 0.818 µM); in assay [2], 0.24 µg/mL (≈ 0.818 µM); in assay [6], over 250 µg/mL.

Consider `N[C@H](C[C@H](Cc1ccc(C(F)(F)F)cc1)C(=O)O)C(=O)O`, for which the IC50 in assay [1] came out at 0.8 µg/mL. This molecule gave an MIC in assay [2] of 7.8 µg/mL (≈ 25.6 µM).

Regarding `N[C@H](C[C@H](Cc1cccc([N+](=O)[O-])c1)C(=O)O)C(=O)O`, in assay [1], the IC50 is 5.2 µg/mL. This molecule also displayed an MIC in assay [2] of 2 µg/mL (≈ 7.09 µM).

Regarding `N[C@H](C[C@H](C/C=C/c1ccc2ccccc2c1)C(=O)O)C(=O)O`, in assay [1], the IC50 came out at 0.5 µg/mL. For the same molecule, in assay [2], the MIC came out at 0.5 µg/mL (≈ 1.6 µM).

For the molecule `N[C@H](C[C@H](Cc1cccc(C(F)(F)F)c1)C(=O)O)C(=O)O`, the IC50 in assay [1] is 0.8 µg/mL. Besides, in assay [2], the lowest concentration to inhibit growth (MIC) was 0.5 µg/mL (≈ 1.64 µM).

For the molecule `N[C@H](C[C@H](Oc1ccccc1)C(=O)O)C(=O)O`, in assay [1], the half-inhibitory concentration (IC50) amounted to 26.5 µg/mL. In addition, in assay [2], the MIC is 62.5 µg/mL (≈ 261 µM).

As to `N[C@H](C[C@H](Cc1ccc(-c2ccc3ccccc3c2)cc1)C(=O)O)C(=O)O`, the IC50 in assay [1] turned out to be 0.42 µg/mL. The molecule also yielded an MIC in assay [2] of 7.8 µg/mL (≈ 21.5 µM).

On to `N[C@H](C[C@H](Cc1ccccc1)C(=O)O)C(=O)O`, for which the IC50 in assay [1] was 0.3 µg/mL. Further, the MIC in assay [2] was 0.5 µg/mL (≈ 2.11 µM).

On to `N[C@H](C[C@H](CCCc1ccccc1)C(=O)O)C(=O)O`, for which the IC50 in assay [1] came to 0.5 µg/mL. Moreover, the MIC in assay [2] was determined as 3.9 µg/mL (≈ 14.7 µM).

With `N[C@H](C[C@H](Cc1cccs1)C(=O)O)C(=O)O`, the IC50 in assay [1] came to 0.1 µg/mL. This molecule also returned an MIC in assay [2] of 1 µg/mL (≈ 4.11 µM).

As to `N[C@H](C[C@H](Cc1cc(C(F)(F)F)cc(C(F)(F)F)c1)C(=O)O)C(=O)O`, in assay [1], the IC50 was over 100 µg/mL. Besides, the MIC in assay [2] is over 250 µg/mL.

The values above are taken from ChEMBL document CHEMBL1135748, “4-Substituted D-glutamic acid analogues: the first potent inhibitors of glutamate racemase (MurI) enzyme with antibacterial activity” (J Med Chem, 2002).
